# From ChEMBL document CHEMBL3046000, “Design and synthesis of 1-(benzothiazol-5-yl)-1H-1,2,4-triazol-5-ones as protoporphyrinogen oxidase inhibitors” (Bioorg Med Chem, 2013)
# How the values were obtained:
# [1] = Phytotoxicity against 4-leaf stage Glycine max (soybean) plants assessed as plant growth inhibition at 75 g ai/ha applied through spraying measured 30 days after compound treatment under greenhouse conditions; type: organism-based; settings: in vivo, read-out: GI
# Chenopodium album [2] = assay: Post-emergence herbicidal activity against Chenopodium album seedlings assessed as plant growth inhibition at 150 g ai/ha measured 15 days after compound treatment under greenhouse conditions; type: functional; settings: 360 h, read-out: GI
# Veronica polita = assay: Post-emergence herbicidal activity against Veronica polita assessed as plant growth inhibition at 75 g ai/ha; type: functional; settings: read-out: GI
# How it was run: (§1)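 Compounds formulated as 100 g/L emulsifiable concentrates in DMF with Tween-80 as emulsifier, then diluted with water. Sprayed post-emergence onto pot-grown plants in a greenhouse, with broadleaf weeds at the 2-leaf stage and grasses at the 1-leaf stage. Clay soil with 1.6% organic matter and CEC 12.1 […]; relative humidity about 50%. Rate (g ai/ha) = active ingredient ÷ pot surface area. Untreated and DMF + Tween-80 solvent controls.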
# Senna tora = assay: Post-emergence herbicidal activity against Senna tora assessed as plant growth inhibition at 75 g ai/ha; type: functional; settings: read-out: GI; how it was run: as §1
# [3] = Phytotoxicity against four-leaf stage Zea mays cv. Anjou (maize) plants assessed as plant growth inhibition at 150 g ai/ha applied through spraying measured 30 days after compound treatment under greenhouse conditions; type: organism-based; settings: in vivo, read-out: GI
# [4] = Phytotoxicity against 4-leaf stage Glycine max (soybean) plants assessed as plant growth inhibition at 150 g ai/ha applied through spraying measured 30 days after compound treatment under greenhouse conditions; type: organism-based; settings: in vivo, read-out: GI
# Echinochloa crus-galli [5] = assay: Post emergence herbicidal activity against Echinochloa crus-galli (barnyard grass) seedlings assessed as plant growth inhibition at 75 g ai/ha measured 15 days after compound treatment under greenhouse conditions; type: functional; settings: 360 h, read-out: GI
# [6] = Phytotoxicity against 4-leaf stage Triticum aestivum (wheat) plants assessed as plant growth inhibition at 150 g ai/ha applied through spraying measured 30 days after compound treatment under greenhouse conditions; type: organism-based; settings: in vivo, read-out: GI
# Ammannia baccifera = assay: Post-emergence herbicidal activity against Ammannia baccifera assessed as plant growth inhibition at 75 g ai/ha; type: functional; settings: read-out: GI; how it was run: as §1
# Commelina communis = assay: Post-emergence herbicidal activity against Commelina communis (Asiatic dayflower) assessed as plant growth inhibition at 75 g ai/ha; type: functional; settings: read-out: GI; how it was run: as §1
# Amaranthus spinosus = assay: Post-emergence herbicidal activity against Amaranthus spinosus assessed as plant growth inhibition at 75 g ai/ha; type: functional; settings: read-out: GI; how it was run: as §1
# [7] = Phytotoxicity against four-leaf stage Oryza sativa (rice) plants assessed as plant growth inhibition at 150 g ai/ha applied through spraying measured 30 days after compound treatment under greenhouse conditions; type: organism-based; settings: in vivo, read-out: GI
# Setaria faberi [8] = assay: Post-emergence herbicidal activity against Setaria faberi (Giant Foxtail) seedlings assessed as plant growth inhibition at 37.5 g ai/ha measured 15 days after compound treatment under greenhouse conditions; type: functional; settings: 360 h, read-out: GI
# Digitaria sanguinalis [9] = assay: Post-emergence herbicidal activity against Digitaria sanguinalis (hairy crabgrass) seedlings assessed as plant growth inhibition at 75 g ai/ha measured 15 days after compound treatment under greenhouse conditions; type: functional; settings: 360 h, read-out: GI
# Echinochloa crus-galli [10] = assay: Post emergence herbicidal activity against Echinochloa crus-galli (barnyard grass) seedlings assessed as plant growth inhibition at 37.5 g ai/ha measured 15 days after compound treatment under greenhouse conditions; type: functional; settings: 360 h, read-out: GI
# Setaria faberi [11] = assay: Post-emergence herbicidal activity against Setaria faberi (Giant Foxtail) seedlings assessed as plant growth inhibition at 150 g ai/ha measured 15 days after compound treatment under greenhouse conditions; type: functional; settings: 360 h, read-out: GI
# Myosoton aquaticum = assay: Post-emergence herbicidal activity against Myosoton aquaticum assessed as plant growth inhibition at 75 g ai/ha; type: functional; settings: read-out: GI; how it was run: as §1
# [12] = target: T1, Protoporphyrinogen oxidase, chloroplastic (Nicotiana tabacum, UniProt O24163); assay: Inhibition of Nicotiana tabacum (tobacco) recombinant PPO assessed as protoporphyrin IX formation at room temperature by fluorimetric assay
# T1 sequence (O24163 whole entry): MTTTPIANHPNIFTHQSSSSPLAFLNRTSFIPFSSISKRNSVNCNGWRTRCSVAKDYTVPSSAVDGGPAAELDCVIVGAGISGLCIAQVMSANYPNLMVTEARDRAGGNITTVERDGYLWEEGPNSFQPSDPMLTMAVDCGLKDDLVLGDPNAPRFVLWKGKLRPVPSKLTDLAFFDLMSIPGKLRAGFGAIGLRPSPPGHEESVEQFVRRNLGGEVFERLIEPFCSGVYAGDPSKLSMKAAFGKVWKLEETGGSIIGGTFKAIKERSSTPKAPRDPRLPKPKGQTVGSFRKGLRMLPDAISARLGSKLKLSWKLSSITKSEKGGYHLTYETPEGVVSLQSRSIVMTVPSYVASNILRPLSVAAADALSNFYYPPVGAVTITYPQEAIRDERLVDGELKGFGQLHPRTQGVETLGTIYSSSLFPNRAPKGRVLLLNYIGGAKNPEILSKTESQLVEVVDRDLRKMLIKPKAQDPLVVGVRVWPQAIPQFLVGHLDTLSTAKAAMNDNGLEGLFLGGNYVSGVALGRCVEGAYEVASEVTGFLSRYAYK
# Amaranthus retroflexus [13] = assay: Post emergence herbicidal activity against Amaranthus retroflexus seedlings assessed as plant growth inhibition at 75 g ai/ha measured 15 days after compound treatment under greenhouse conditions; type: functional; settings: 360 h, read-out: GI
# Cerastium arvense = assay: Post-emergence herbicidal activity against Cerastium arvense assessed as plant growth inhibition at 75 g ai/ha; type: functional; settings: read-out: GI; how it was run: as §1
# Brassica juncea [14] = assay: Post-emergence herbicidal activity against Brassica juncea seedlings assessed as plant growth inhibition at 150 g ai/ha measured 15 days after compound treatment under greenhouse conditions; type: functional; settings: 360 h, read-out: GI
# Eleusine indica = assay: Post-emergence herbicidal activity against Eleusine indica assessed as plant growth inhibition at 75 g ai/ha; type: functional; settings: read-out: GI; how it was run: as §1
# Boehmeria nivea = assay: Post-emergence herbicidal activity against Boehmeria nivea assessed as plant growth inhibition at 75 g ai/ha; type: functional; settings: read-out: GI; how it was run: as §1
# Polygonum humifusum = assay: Post-emergence herbicidal activity against Polygonum humifusum assessed as plant growth inhibition at 75 g ai/ha; type: functional; settings: read-out: GI; how it was run: as §1
# Echinochloa crus-galli [15] = assay: Post emergence herbicidal activity against Echinochloa crus-galli (barnyard grass) seedlings assessed as plant growth inhibition at 150 g ai/ha measured 15 days after compound treatment under greenhouse conditions; type: functional; settings: 360 h, read-out: GI
# [16] = Phytotoxicity against four-leaf stage Brassica napus (oilseed rape) plants assessed as plant growth inhibition at 150 g ai/ha applied through spraying measured 30 days after compound treatment under greenhouse conditions; type: organism-based; settings: in vivo, read-out: GI
# Symphyotrichum subulatum = assay: Post-emergence herbicidal activity against Symphyotrichum subulatum assessed as plant growth inhibition at 75 g ai/ha; type: functional; settings: read-out: GI; how it was run: as §1
# Phytolacca acinosa = assay: Post-emergence herbicidal activity against Raddix phytolaccae assessed as plant growth inhibition at 75 g ai/ha; type: functional; settings: read-out: GI; how it was run: as §1
# Chenopodium album [17] = assay: Post-emergence herbicidal activity against Chenopodium album seedlings assessed as plant growth inhibition at 37.5 g ai/ha measured 15 days after compound treatment under greenhouse conditions; type: functional; settings: 360 h, read-out: GI
# Solanum nigrum = assay: Post-emergence herbicidal activity against Solanum nigrum (black nightshade) assessed as plant growth inhibition at 75 g ai/ha; type: functional; settings: read-out: GI; how it was run: as §1
# Alkekengi officinarum = assay: Post-emergence herbicidal activity against Physalis alkekengi assessed as plant growth inhibition at 75 g ai/ha; type: functional; settings: read-out: GI; how it was run: as §1
# Capsella bursa-pastoris = assay: Post-emergence herbicidal activity against Capsella bursa-pastoris assessed as plant growth inhibition at 75 g ai/ha; type: functional; settings: read-out: GI; how it was run: as §1
# Ludwigia prostrata = assay: Post-emergence herbicidal activity against Ludwigia prostrata assessed as plant growth inhibition at 75 g ai/ha; type: functional; settings: read-out: GI; how it was run: as §1
# Setaria faberi [18] = assay: Post-emergence herbicidal activity against Setaria faberi (Giant Foxtail) seedlings assessed as plant growth inhibition at 75 g ai/ha measured 15 days after compound treatment under greenhouse conditions; type: functional; settings: 360 h, read-out: GI
# Amaranthus retroflexus [19] = assay: Post emergence herbicidal activity against Amaranthus retroflexus seedlings assessed as plant growth inhibition at 37.5 g ai/ha measured 15 days after compound treatment under greenhouse conditions; type: functional; settings: 360 h, read-out: GI
# Amaranthus retroflexus [20] = assay: Post emergence herbicidal activity against Amaranthus retroflexus seedlings assessed as plant growth inhibition at 150 g ai/ha measured 15 days after compound treatment under greenhouse conditions; type: functional; settings: 360 h, read-out: GI
# [21] = Phytotoxicity against four-leaf stage Gossypium hirsutum (cotton) plants assessed as plant growth inhibition at 150 g ai/ha applied through spraying measured 30 days after compound treatment under greenhouse conditions; type: organism-based; settings: in vivo, read-out: GI
# Brassica juncea [22] = assay: Post-emergence herbicidal activity against Brassica juncea seedlings assessed as plant growth inhibition at 75 g ai/ha measured 15 days after compound treatment under greenhouse conditions; type: functional; settings: 360 h, read-out: GI
# Chenopodium album [23] = assay: Post-emergence herbicidal activity against Chenopodium album seedlings assessed as plant growth inhibition at 75 g ai/ha measured 15 days after compound treatment under greenhouse conditions; type: functional; settings: 360 h, read-out: GI
# Digitaria sanguinalis [24] = assay: Post-emergence herbicidal activity against Digitaria sanguinalis (hairy crabgrass) seedlings assessed as plant growth inhibition at 37.5 g ai/ha measured 15 days after compound treatment under greenhouse conditions; type: functional; settings: 360 h, read-out: GI
# Sonchus asper = assay: Post-emergence herbicidal activity against Sonchus asper assessed as plant growth inhibition at 75 g ai/ha; type: functional; settings: read-out: GI; how it was run: as §1
# Brassica juncea [25] = assay: Post-emergence herbicidal activity against Brassica juncea seedlings assessed as plant growth inhibition at 37.5 g ai/ha measured 15 days after compound treatment under greenhouse conditions; type: functional; settings: 360 h, read-out: GI
# Digitaria sanguinalis [26] = assay: Post-emergence herbicidal activity against Digitaria sanguinalis (hairy crabgrass) seedlings assessed as plant growth inhibition at 150 g ai/ha measured 15 days after compound treatment under greenhouse conditions; type: functional; settings: 360 h, read-out: GI
smiles,measurement,setting,value
CCOC(=O)C(C)Sc1nc2cc(-n3nc(C)n(C(F)F)c3=O)c(F)cc2s1 (stereo not drawn),inhibition at 720 h,[1],0%
same,inhibition of growth at 150 g/ha,Chenopodium album [2],≥ 90%
same,inhibition of growth at 75 g/ha,Veronica polita,100%
same,inhibition of growth at 75 g/ha,Senna tora,> 90%
same,inhibition at 720 h,[3],30%
same,inhibition at 720 h,[4],0%
same,inhibition of growth at 75 g/ha,Echinochloa crus-galli [5],80%
same,inhibition at 720 h,[6],80%
same,inhibition of growth at 75 g/ha,Ammannia baccifera,> 90%
same,inhibition of growth at 75 g/ha,Commelina communis,> 90%
same,inhibition of growth at 75 g/ha,Amaranthus spinosus,100%
same,inhibition at 720 h,[7],50%
same,inhibition of growth at 37.5 g/ha,Setaria faberi [8],≥ 90%
same,inhibition of growth at 75 g/ha,Digitaria sanguinalis [9],80%
same,inhibition of growth at 37.5 g/ha,Echinochloa crus-galli [10],80%
same,inhibition of growth at 150 g/ha,Setaria faberi [11],≥ 90%
same,inhibition of growth at 75 g/ha,Myosoton aquaticum,> 90%
same,Ki,[12],240 nM
same,inhibition of growth at 75 g/ha,Amaranthus retroflexus [13],80%
same,inhibition of growth at 75 g/ha,Cerastium arvense,100%
same,inhibition of growth at 150 g/ha,Brassica juncea [14],≥ 90%
same,inhibition of growth at 75 g/ha,Eleusine indica,100%
same,inhibition of growth at 75 g/ha,Boehmeria nivea,100%
same,inhibition of growth at 75 g/ha,Polygonum humifusum,100%
same,inhibition of growth at 150 g/ha,Echinochloa crus-galli [15],≥ 90%
same,inhibition at 720 h,[16],100%
same,inhibition of growth at 75 g/ha,Symphyotrichum subulatum,100%
same,inhibition of growth at 75 g/ha,Phytolacca acinosa,> 90%
same,inhibition of growth at 37.5 g/ha,Chenopodium album [17],60%
same,inhibition of growth at 75 g/ha,Solanum nigrum,100%
same,inhibition of growth at 75 g/ha,Alkekengi officinarum,> 90%
same,inhibition of growth at 75 g/ha,Capsella bursa-pastoris,100%
same,inhibition of growth at 75 g/ha,Ludwigia prostrata,> 90%
same,inhibition of growth at 75 g/ha,Setaria faberi [18],≥ 90%
same,inhibition of growth at 37.5 g/ha,Amaranthus retroflexus [19],80%
same,inhibition of growth at 150 g/ha,Amaranthus retroflexus [20],≥ 90%
same,inhibition at 720 h,[21],70%
same,inhibition of growth at 75 g/ha,Brassica juncea [22],≥ 90%
same,inhibition of growth at 75 g/ha,Chenopodium album [23],60%
same,inhibition of growth at 37.5 g/ha,Digitaria sanguinalis [24],80%
same,inhibition of growth at 75 g/ha,Sonchus asper,100%
same,inhibition of growth at 37.5 g/ha,Brassica juncea [25],≥ 90%
same,inhibition of growth at 150 g/ha,Digitaria sanguinalis [26],≥ 90%
